SR-BI HDL uptake: blocks mouse SR-BI lipid uptake from DiI-HDL | 320,000 tested, 0.96% active | AID 488896 | inhibition, % at 12.5 µM | ldlA[mSR-BI] CHO cells, DiI-HDL uptake fluorescence, 3 h | Q61009;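 active means mean replicate inhibition of at least 70% and a set share of replicates each scoring 70 or more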;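 further: 0% = median of neutral control wells and 100% = median of positive control wells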
Target sequence (Q61009 whole entry, looked up): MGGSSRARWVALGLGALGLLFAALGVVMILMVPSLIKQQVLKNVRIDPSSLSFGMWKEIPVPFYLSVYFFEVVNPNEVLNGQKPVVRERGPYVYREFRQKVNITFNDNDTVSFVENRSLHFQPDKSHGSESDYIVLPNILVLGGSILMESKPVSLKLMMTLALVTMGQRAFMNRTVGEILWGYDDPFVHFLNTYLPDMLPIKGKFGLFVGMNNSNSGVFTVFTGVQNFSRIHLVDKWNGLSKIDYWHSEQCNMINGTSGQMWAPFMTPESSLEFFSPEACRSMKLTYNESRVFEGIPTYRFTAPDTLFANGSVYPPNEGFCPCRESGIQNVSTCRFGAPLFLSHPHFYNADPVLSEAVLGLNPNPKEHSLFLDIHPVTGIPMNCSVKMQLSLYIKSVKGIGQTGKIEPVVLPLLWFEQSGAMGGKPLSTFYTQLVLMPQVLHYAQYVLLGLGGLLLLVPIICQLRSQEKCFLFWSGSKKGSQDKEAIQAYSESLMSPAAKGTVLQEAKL
CDK5 inh: CDK5/p35 (human) kinase inhibition | Q00535+Q15078 | Recombinant CDK5/p35, ADP-Glo luminescence, 60 min | inhibition, % at 10 µM | 330,000 tested, 0.01% active;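 active means highest replicate inhibition of at least 50% and at least 75% of replicates reaching 50%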;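 further: plate controls were DMSO neutral control for no effect and GW8510 at 10 µM for full effect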
NSD2 inh: blocks human histone methyltransferase NSD2 | NSD2 peptide methylation, AlphaScreen, 120 min | inhibition, % at 12.5 µM | 310,000 tested, 0.54% active | AID 743445
DYRK1A inh: inhibitors of rat Dyrk1A kinase. Q63470. ADP-Glo luminescence, NFATc1 peptide. inhibition, % at 12.5 µM. 310,000 tested, 0.43% active. AID 504441;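 further: plate controls were vehicle with enzyme for no effect and no enzyme for full effect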
SR-BI DiI-HDL act: enhances SR-BI lipid uptake from DiI-HDL | activation, % at 12.5 µM | 320,000 tested, 0.096% active | CHO ldlA[mSR-BI] cells, DiI-HDL uptake fluorescence, 3 h; 100 = double the neutral-control signal;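 active means mean replicate activation of at least 60% and every replicate at or above 60%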;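 further: 0% = median plate neutral-control signal and 100% = twice that signal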
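Material – SR-BI-overexpressing, LDLR-lacking CHO cells · Medium – BSA-supplemented, HEPES-buffered Ham's F12, pH 7.4 · Doses – single concentration · Times – compound with DiI-HDL co-incubation, 3 h at 37 °C · Measured by – bottom-read fluorescence, 550/595 nm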
dFosB activator: activators of mouse delta FosB homodimer; P13346; purified delta FosB, TAMRA-CDK5 oligo fluorescence polarization; percent of positive-control signal above neutral wells; activation, % at 25 µM; 340,000 tested, 0.99% active; AID 493131;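 active means mean activation above about 17%, with every replicate also reaching it, limit read from the data, passing the limit was not always enough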
AlphaScreen art: counter-screen for NSD2 inhibitors: AlphaScreen artifacts. 1,500 tested, 9.4% active. shares compounds with NSD2 inh. AC35, µM (doses to about 10 µM), for the others: at the top dose activity change, negative = signal loss. AID 1053174. AlphaScreen artifact counterscreen, preloaded methylated H4 peptide; call rule not given here
An asterisk follows results filed as active. Most compounds without a hit are left out; they make up all but 2.5% or so of the library. Unless noted, no stated cut-off is given here; in the data, active means inhibition above about 50%; inactive means the rest.

What do the screens show for `CCCc1cc(-c2[nH]ncc2-c2ccc3c(c2)OCCCO3)c(O)cc1OC`?
NSD2 inh: 3

What do the screens show for `COc1ccccc1NC1C=CS(=O)(=O)C1` (stereo unspecified)?
SR-BI HDL uptake: -18; CDK5 inh: 0; NSD2 inh: 97*; DYRK1A inh: -8; SR-BI DiI-HDL act: 18; dFosB activator: -5; AlphaScreen art: -5%

What do the screens show for `CCCCn1c(NC(=O)c2ccc(Br)o2)c(S(=O)(=O)c2ccccc2)c2nc3ccccc3nc21`?
SR-BI HDL uptake: -15; CDK5 inh: -1; NSD2 inh: 104*; DYRK1A inh: -7; SR-BI DiI-HDL act: 15; dFosB activator: -6; AlphaScreen art: 1%

How did O=C(COc1ccccc1)N/N=C/c1sc(=O)n(Cc2cccc(C(=O)O)c2)c1Cl do in these assays?
SR-BI HDL uptake: 16; CDK5 inh: 1; NSD2 inh: 62*; DYRK1A inh: -6; SR-BI DiI-HDL act: -16; dFosB activator: -5; AlphaScreen art: -3%

Results for Cc1nn(CC(=O)NCCc2ccccc2)c(=O)c2cccn12 ?
SR-BI HDL uptake: -19; CDK5 inh: 1; NSD2 inh: -3; DYRK1A inh: -8; dFosB activator: -7

Results for CCOc1cc(N2CCOCC2)c(OCC)cc1NC(=O)c1ccccc1N1CCCC1=O ?
NSD2 inh: 23

How did COc1ccc2c(c1)c1nc3ccccc3nc1n2CCn1c(=O)oc2ccccc21 do in these assays?
SR-BI HDL uptake: 67; CDK5 inh: -2; NSD2 inh: 58*; DYRK1A inh: -2; SR-BI DiI-HDL act: -67; dFosB activator: -8; AlphaScreen art: 0%

Results for COc1cc(/C=C/c2cccc[n+]2C)ccc1OCC(=O)Nc1cccc(Cl)c1 ?
CDK5 inh: -2; NSD2 inh: 6; DYRK1A inh: 5; dFosB activator: -9

How did Cn1c(=O)c2c(-c3ccccc3)n(Cc3cccnc3)cc2n(C)c1=O do in these assays?
SR-BI HDL uptake: -14; CDK5 inh: 0; NSD2 inh: 53*; DYRK1A inh: 1; SR-BI DiI-HDL act: 14; dFosB activator: -3; AlphaScreen art: -4%

How did Cc1cccc(-c2nnc(SCC(=O)Nc3ncccn3)n2C)c1 do in these assays?
SR-BI HDL uptake: -4; CDK5 inh: 0; NSD2 inh: 14; DYRK1A inh: 7; SR-BI DiI-HDL act: 4; dFosB activator: 1

How did COc1ccccc1NC(=O)c1ccc(NC(=O)C2COc3ccccc3O2)cc1 (stereo unspecified) do in these assays?
SR-BI HDL uptake: 52; CDK5 inh: -2; NSD2 inh: 76*; DYRK1A inh: 1; SR-BI DiI-HDL act: -52; dFosB activator: -7; AlphaScreen art: 1%

How did N#Cc1ccc(OCC(=O)NCCCn2ccnc2)cc1 do in these assays?
SR-BI HDL uptake: -34; CDK5 inh: 0; NSD2 inh: 63*; DYRK1A inh: 0; SR-BI DiI-HDL act: 34; dFosB activator: 0; AlphaScreen art: 2%

How did NNC(=O)C1CCCN1S(=O)(=O)c1ccc(Cl)cc1 (stereo unspecified) do in these assays?
SR-BI HDL uptake: -4; CDK5 inh: -5; NSD2 inh: 1; DYRK1A inh: 0; SR-BI DiI-HDL act: 4; dFosB activator: 1

Results for Cc1ccc(NC(=S)N=Nc2c(O)n(C)c3ccc(S(=O)(=O)N4CCOCC4)cc23)cc1 ?
SR-BI HDL uptake: 47; CDK5 inh: -11; NSD2 inh: 3; DYRK1A inh: 3; SR-BI DiI-HDL act: -47; dFosB activator: 3

Results for O=C(NCC1OCCc2ccccc21)c1ccc(NC(=O)c2ccccc2Cl)cc1 (stereo unspecified) ?
SR-BI HDL uptake: 29; CDK5 inh: 1; NSD2 inh: -3; DYRK1A inh: 1; SR-BI DiI-HDL act: -29; dFosB activator: 2

How did N#C/C(C(N)=O)=c1/ccc2c(c1)N1C3=C(CCCC3)CC3CCCCC31N=2 (stereo unspecified) do in these assays?
SR-BI HDL uptake: inconclusive; NSD2 inh: 50*; SR-BI DiI-HDL act: -81; AlphaScreen art: 5.5µM*

Results for Cc1cccc(C(=O)NCC(=O)OCc2nnc(-c3ccccc3)o2)c1 ?
SR-BI HDL uptake: 9; CDK5 inh: 1; NSD2 inh: active; DYRK1A inh: -5; SR-BI DiI-HDL act: -9; dFosB activator: -13; AlphaScreen art: -1%

How did COC(=O)C1=CC(=O)N2CCN=C2S1 do in these assays?
NSD2 inh: 0

Results for CCc1ccc(NC(=S)N2CCCCCCC2)cc1 ?
SR-BI HDL uptake: -3; CDK5 inh: 0; NSD2 inh: -3; DYRK1A inh: 0; SR-BI DiI-HDL act: 3; dFosB activator: -8

How did Cc1ccc(Cn2c(SCC(=O)N3CC(=O)Nc4ccccc43)nc3ccccc3c2=O)cc1 do in these assays?
SR-BI HDL uptake: -15; CDK5 inh: -1; NSD2 inh: 60*; DYRK1A inh: -6; SR-BI DiI-HDL act: 15; dFosB activator: -1; AlphaScreen art: -1%

What do the screens show for `COc1ccc2c(c1)Cc1sc(NC(=O)c3cccs3)nc1-2`?
SR-BI HDL uptake: 59; CDK5 inh: 0; NSD2 inh: 78*; DYRK1A inh: 2; SR-BI DiI-HDL act: -59; dFosB activator: 9; AlphaScreen art: -2%

How did Cc1cccc(C(=O)NCc2nnc(SCC(=O)Nc3nnc(C)s3)n2C)c1 do in these assays?
SR-BI HDL uptake: -12; CDK5 inh: -7; NSD2 inh: 90*; DYRK1A inh: 8; SR-BI DiI-HDL act: 12; dFosB activator: -10; AlphaScreen art: -2%

What do the screens show for `O=C(CSc1nccc(=O)[nH]1)NC1CCCC1`?
CDK5 inh: 0; NSD2 inh: -2; DYRK1A inh: 2; dFosB activator: 0

What do the screens show for `CSCCC(NC(=O)CCC(=O)OCC(=O)[C@@]1(O)CCC2[C@@H]3CCC4=CC(=O)C=C[C@]4(C)C3[C@@H](O)C[C@@]21C)C(=O)O` (stereo partly specified)?
SR-BI HDL uptake: -52; CDK5 inh: 3; NSD2 inh: -3; DYRK1A inh: 3; SR-BI DiI-HDL act: 52; dFosB activator: -4

How did COC(=O)c1cc(S(=O)(=O)NCC2CCN(CCc3ccc(OC)cc3)CC2)c[nH]1 do in these assays?
SR-BI HDL uptake: 5; CDK5 inh: -2; NSD2 inh: 1; DYRK1A inh: -2; SR-BI DiI-HDL act: -5; dFosB activator: -3

What do the screens show for `COc1cc(OC)cc(-c2oc(=O)c3cc(OC)c(OC)cc3c2C#CCCCO)c1`?
SR-BI HDL uptake: 39; CDK5 inh: 0; DYRK1A inh: 1; SR-BI DiI-HDL act: -39; dFosB activator: 0

Assay outcomes deposited in PubChem BioAssay by Broad Institute.
